One block for each molecule: values may come before it.
How the values were obtained:
[1] = Drug metabolism in human KB cells assessed as formation of protoporphyrin 9 after 2 to 24 hrs by fluorescence spectrometer; format: ADME, cell-based
How it was run: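 KB monolayers (48 h after seeding ~5×10^4/well) washed, then given prodrug or ALA at 50 μM in serum-free medium at 37 °C. PpIX fluorescence read in wells at 2, 4, 6 and 24 h, excitation 405 nm, emission 635 nm. Untreated wells subtracted for autofluorescence; mean intensity in arbitrary units, triplicate.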

[2] = Drug metabolism in human KB cells assessed as protoporphyrin 9 formation at 500 uM preincubated for 1 hr at 4 degC followed by compound washout and subsequent incubation for 4 hrs at 37 degC by fluorescence spectrometer; format: ADME, cell-based
How it was run: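 KB cells exposed 1 h to 500 μM prodrug in clear medium at either 4 °C or 37 °C, plates foil-wrapped. Compound then removed, PBS rinse, fresh medium, both plates 4 h at 37 °C. PpIX read in wells at 405/635 nm after subtracting untreated wells.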

[3] = Drug metabolism in human KB cells assessed as formation of protoporphyrin 9 at 100 uM after 6 to 24 hrs by fluorescence spectrometer; format: ADME, cell-based
How it was run: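 Time course in KB cells at 37 °C after 100 μM conjugate, ALA, or 1:1 ALA + HPO mixture in serum-free medium. Well PpIX fluorescence read at 405 nm excitation / 635 nm emission, control autofluorescence subtracted, triplicate means.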

KB [4] = test: Phototoxicity in human KB cells assessed as reduction in cell viability preincubated for 4 hrs followed by irradiation with blue light at 2.5 J/cm2 and subsequent incubation for 18 hrs measured after 24 hrs post treatment by MTT assay; format: functional; details: for CC50: light or radiation study, read-out: LD50 (the source's name)
How it was run: (§1)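 Cells seeded ~5 × 10^4 per well, grown 48 h, washed with PBS, then 4 h with compound (five concentrations within 1–100 μM, triplicate, three untreated control wells per plate). Irradiated with blue light, peak ~420 nm, 2.5 J/cm². Medium replaced, cells kept a further 18 h. MTT read at A570 24 h after treatment; survival expressed as percentage of control. LD50 taken from two sets of experiments.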

MCF7 = test: Phototoxicity in human MCF7 cells assessed as reduction in cell viability preincubated for 4 hrs followed by irradiation with blue light at 2.5 J/cm2 and subsequent incubation for 18 hrs measured after 24 hrs post treatment by MTT assay; format: functional; details: for CC50: MCF7, light or radiation study, read-out: LD50 (the source's name); how it was run: as §1
MCF7R = test: Phototoxicity in human doxorubicin resistant MCF7/R cells assessed as reduction in cell viability preincubated for 4 hrs followed by irradiation with blue light at 2.5 J/cm2 and subsequent incubation for 18 hrs measured after 24 hrs post treatment by MTT assay; format: functional; details: for CC50: light or radiation study, read-out: LD50 (the source's name); how it was run: as §1
KB [5] = test: Dark toxicity against human KB cells at 200 uM preincubated for 4 hrs followed by compound washout measured after 24 hrs by MTT assay; format: cell-based
How it was run: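 Dark toxicity in KB cells: 200 μM compound for 4 h with no light, removed, cells kept 24 h. Viability by MTT (2 h, A570 after DMSO solubilisation), given as % of untreated controls. Triplicate.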

[6] = Drug metabolism in human KB cells assessed as formation of protoporphyrin 9 preincubated for 2 hrs followed by compound washout measured after 24 hrs by HPLC-based fluorescence analysis; format: ADME, cell-based
How it was run: (§2)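 Cells given ALA or conjugate for 2 h at 37 °C, then fresh medium without compound. At 24 h, lysed in CelLytic (15 min, room temperature), scraped and spun 1800g for 10 min. Supernatant PpIX read by fluorescence at 405/635 nm and normalised per mg protein (BCA). Untreated blanks subtracted.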

[7] = Drug metabolism in human doxorubicin resistant MCF7/R cells assessed as formation of protoporphyrin 9 preincubated for 2 hrs followed by compound washout measured after 24 hrs by HPLC-based fluorescence analysis; format: ADME, cell-based; details: mcf7r; how it was run: as §2
[8] = Drug metabolism in human doxorubicin resistant MCF7/R cells assessed as formation of protoporphyrin 9 at 100 uM after 6 hrs by fluorescence spectrometer relative to ALA; format: ADME, cell-based; details: mcf7r
How it was run: (§3)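 MCF-7R monolayers exposed 6 h at 37 °C to ALA, conjugates or ALA hexyl/octyl esters at 1–100 μM in serum-free medium. PpIX emission at 635 nm (405 nm excitation; spectra 600–750 nm) read in wells. Untreated controls subtracted; mean of triplicates in arbitrary units.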

KB [9] = test: Dark toxicity against human KB cells assessed as cell survival at 100 uM after 24 hrs by MTT assay; format: cell-based
[10] = Drug metabolism in mouse PAM212 cells assessed as formation of protoporphyrin 9 at 0.01 mM after 6 hrs by fluorescence spectrometer relative to ALA; format: ADME, cell-based; details: pam212, 6 h, 10 µM
CNE-2 [11] = test: Phototoxicity in human CNE2 cells assessed as reduction in cell viability preincubated for 4 hrs followed by irradiation with 4 J/cm2 light dose measured after 24 hrs by MTT assay; format: functional
CNE-2 [12] = test: Potency index, ratio of ALA LD80 to test compound LD80 for phototoxicity against human CNE2 cells; format: functional
[13] = Dark toxicity against human KB cells assessed as cell survival at 100 uM after 4 hrs by MTT assay; format: cell-based; details: read-out: Survival
How it was run: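 Cells seeded ~5 × 10^4 per well, grown 48 h, washed with PBS, then exposed to compound in medium for 4 h without irradiation. Incubation then continued for 24 h after prodrug removal. Viability by MTT (1 mg/mL, 2 h), formazan dissolved in DMSO, A570, expressed as percentage of untreated control wells on the same plate. Triplicate.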

KB [14] = test: Dark toxicity against human KB cells preincubated for 4 hrs followed by compound washout measured after 24 hrs by MTT assay; format: cell-based
How it was run: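 KB cells seeded ~5×10^4/well, grown 48 h, PBS-washed, then exposed to compound for 4 h without irradiation. Medium replaced and cells kept a further ~24 h. Survival by MTT (1 mg/mL in EMEM, 2 h), formazan dissolved in DMSO, A570, expressed as % of untreated control wells. Triplicate wells.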

CNE-2 [15] = test: Phototoxicity in human CNE2 cells assessed as reduction in cell viability preincubated for 4 hrs followed by irradiation with 6 J/cm2 light dose measured after 24 hrs by MTT assay; format: functional
[16] = Drug metabolism in human doxorubicin resistant MCF7/R cells assessed as formation of protoporphyrin 9 at 100 uM after 6 hrs by fluorescence spectrometer; format: ADME, cell-based; details: mcf7r; how it was run: as §3

SMILES: CCc1c(O)c(=O)ccn1CCOCCOCCOC(=O)CCC(=O)CN.Cl
Drug metabolism [1]: Metabolite_Detected
Drug metabolism [2]: Metabolite_Detected
Drug metabolism [3]: Metabolite_Detected
Activity (KB [4]): Dose-dependent effect
CC50 (KB [4]): 19.6 µM
Activity (MCF7): Dose-dependent effect
CC50 (MCF7): 15.8 µM
Activity (MCF7R): Dose-dependent effect
CC50 (MCF7R): 11.3 µM
Activity (KB [5]): Non-Toxic
Drug metabolism [6]: Metabolite_Detected
Drug metabolism [7]: Metabolite_Detected
fold change (FC) [8]: 20
Activity (KB [9]): Non-Toxic

fold change (FC) [10]: 5
SMILES: COC(=O)CCC(=O)CNC(=O)[C@H](Cc1ccccc1)NC(C)=O

SMILES: CCCCCCOC(=O)CCC(=O)CN [HEXAMINOLEVULINATE]
Drug metabolism [1]: Metabolite_Detected
Activity (KB [4]): Dose-dependent effect
CC50 (KB [4]): 2.6 µM
Activity (MCF7): Dose-dependent effect
CC50 (MCF7): 9.3 µM
Activity (MCF7R): Dose-dependent effect
CC50 (MCF7R): 8.4 µM
LD80 (CNE-2 [11]): 0.03 mM
Ratio (CNE-2 [12]): 40
viability at 4 h, 100 µM [13]: 9%
Activity (KB [14]): Toxic

SMILES: NCC(=O)CCC(=O)O [AMINOLEVULINIC ACID]
Drug metabolism [2]: Metabolite_Notdetected
Activity (KB [4]): Dose-dependent effect
CC50 (KB [4]): 124 µM
Activity (MCF7): Dose-dependent effect
CC50 (MCF7): 131 µM
Activity (MCF7R): Dose-dependent effect
CC50 (MCF7R): 122 µM
LD80 (CNE-2 [15]): 0.75 mM
Activity (KB [5]): Non-Toxic
Drug metabolism [16]: Metabolite_Detected
Activity (KB [9]): Non-Toxic

From ChEMBL document CHEMBL4049424, “Hydroxypyridinone and 5-Aminolaevulinic Acid Conjugates for Photodynamic Therapy” (J Med Chem, 2017)
